Test results taken from ChEMBL document CHEMBL4689842, “EUbOPEN Chemogenomics Library wave 1” (2021).

Tested on: U2OS
Test: Multiplex assay against U2OS
Format: toxicity, cell-based
Conditions: human
Procedure, shortened: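 Live cells carried four stains from seeding: Hoechst33342, BioTracker Green Microtubule Cytoskeleton Dye, MitoTracker Red and Annexin V Alexa Fluor 680. They were imaged on a CQ1 microscope at 37°C and 5% CO2 after compound addition. Using CellPathfinder machine-learning gating, cells were split into Hoechst high-intensity objects or normal cells, normal cells into healthy, pyknosed or fragmented nuclei, and pyknosed cells into mitotic or apoptotic; tubulin, mitochondrial-mass and membrane-permeability phenotypes are per cents of healthy-nucleus cells.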

[1] = 12 h, 1 µM, compound concentration 1 uM, replicate 1
[2] = 12 h, 1 µM, compound concentration 1 uM, replicate 2
[3] = 12 h, 10 µM, compound concentration 10 uM, replicate 1
[4] = 12 h, 10 µM, compound concentration 10 uM, replicate 2
[5] = 24 h, 1 µM, compound concentration 1 uM, replicate 1
[6] = 24 h, 1 µM, compound concentration 1 uM, replicate 2
[7] = 24 h, 10 µM, compound concentration 10 uM, replicate 1
[8] = 24 h, 10 µM, compound concentration 10 uM, replicate 2
[9] = 48 h, 1 µM, compound concentration 1 uM, replicate 1
[10] = 48 h, 1 µM, compound concentration 1 uM, replicate 2
[11] = 48 h, 10 µM, compound concentration 10 uM, replicate 1
[12] = 48 h, 10 µM, compound concentration 10 uM, replicate 2

## O=C(O)c1ccc2cc(-c3ccc(O)c(C45CC6CC(CC(C6)C4)C5)c3)ccc2c1 [O-DEMETHYLATED ADAPALENE]
[1]
  Population Apoptotic (%): 50%
  Population Fragmented Nuclei (%): 21%
  Population Healthy Nuclei (%): 66%
  Population Hoechst High Intensity Objects (%): 11%
  Population Membrane Permeable-Phenotype (%): 13%
  Population Mitochondria Different-Phenotype (%): 12%
  Population Mitotic Cells (%): 50%
  Population Normal (%): 88%
  Population Pyknosed Nuclei (%): 11%
  Population Tubulin-Different-Phenotype (%): 15%
  Total Cell Count: 98
[2]
  Population Apoptotic (%): 100%
  Population Fragmented Nuclei (%): 8%
  Population Healthy Nuclei (%): 87%
  Population Hoechst High Intensity Objects (%): 9%
  Population Membrane Permeable-Phenotype (%): 6%
  Population Mitochondria Different-Phenotype (%): 16%
  Population Mitotic Cells (%): 0%
  Population Normal (%): 90%
  Population Pyknosed Nuclei (%): 3%
  Population Tubulin-Different-Phenotype (%): 16%
  Total Cell Count: 62
[3]
  Population Apoptotic (%): 66%
  Population Fragmented Nuclei (%): 9%
  Population Healthy Nuclei (%): 85%
  Population Hoechst High Intensity Objects (%): 6%
  Population Membrane Permeable-Phenotype (%): 4%
  Population Mitochondria Different-Phenotype (%): 15%
  Population Mitotic Cells (%): 33%
  Population Normal (%): 93%
  Population Pyknosed Nuclei (%): 4%
  Population Tubulin-Different-Phenotype (%): 11%
  Total Cell Count: 205
[4]
  Population Apoptotic (%): 100%
  Population Fragmented Nuclei (%): 11%
  Population Healthy Nuclei (%): 87%
  Population Hoechst High Intensity Objects (%): 2%
  Population Membrane Permeable-Phenotype (%): 1%
  Population Mitochondria Different-Phenotype (%): 16%
  Population Mitotic Cells (%): 0%
  Population Normal (%): 97%
  Population Pyknosed Nuclei (%): 1%
  Population Tubulin-Different-Phenotype (%): 25%
  Total Cell Count: 83
[5]
  Population Apoptotic (%): 30%
  Population Fragmented Nuclei (%): 15%
  Population Healthy Nuclei (%): 73%
  Population Hoechst High Intensity Objects (%): 11%
  Population Membrane Permeable-Phenotype (%): 10%
  Population Mitochondria Different-Phenotype (%): 13%
  Population Mitotic Cells (%): 70%
  Population Normal (%): 89%
  Population Pyknosed Nuclei (%): 11%
  Population Tubulin-Different-Phenotype (%): 10%
  Total Cell Count: 100
[6]
  Population Apoptotic (%): 100%
  Population Fragmented Nuclei (%): 7%
  Population Healthy Nuclei (%): 89%
  Population Hoechst High Intensity Objects (%): 6%
  Population Membrane Permeable-Phenotype (%): 6%
  Population Mitochondria Different-Phenotype (%): 30%
  Population Mitotic Cells (%): 0%
  Population Normal (%): 93%
  Population Pyknosed Nuclei (%): 3%
  Population Tubulin-Different-Phenotype (%): 18%
  Total Cell Count: 60
[7]
  Population Apoptotic (%): 64%
  Population Fragmented Nuclei (%): 15%
  Population Healthy Nuclei (%): 77%
  Population Hoechst High Intensity Objects (%): 5%
  Population Membrane Permeable-Phenotype (%): 4%
  Population Mitochondria Different-Phenotype (%): 20%
  Population Mitotic Cells (%): 35%
  Population Normal (%): 94%
  Population Pyknosed Nuclei (%): 7%
  Population Tubulin-Different-Phenotype (%): 14%
  Total Cell Count: 206
[8]
  Population Apoptotic (%): 0%
  Population Fragmented Nuclei (%): 14%
  Population Healthy Nuclei (%): 81%
  Population Hoechst High Intensity Objects (%): 7%
  Population Membrane Permeable-Phenotype (%): 7%
  Population Mitochondria Different-Phenotype (%): 26%
  Population Mitotic Cells (%): 100%
  Population Normal (%): 92%
  Population Pyknosed Nuclei (%): 3%
  Population Tubulin-Different-Phenotype (%): 28%
  Total Cell Count: 83
[9]
  Population Apoptotic (%): 50%
  Population Fragmented Nuclei (%): 16%
  Population Healthy Nuclei (%): 75%
  Population Hoechst High Intensity Objects (%): 7%
  Population Membrane Permeable-Phenotype (%): 7%
  Population Mitochondria Different-Phenotype (%): 31%
  Population Mitotic Cells (%): 50%
  Population Normal (%): 92%
  Population Pyknosed Nuclei (%): 7%
  Population Tubulin-Different-Phenotype (%): 13%
  Total Cell Count: 117
[10]
  Population Apoptotic (%): 71%
  Population Fragmented Nuclei (%): 9%
  Population Healthy Nuclei (%): 80%
  Population Hoechst High Intensity Objects (%): 2%
  Population Membrane Permeable-Phenotype (%): 10%
  Population Mitochondria Different-Phenotype (%): 42%
  Population Mitotic Cells (%): 28%
  Population Normal (%): 97%
  Population Pyknosed Nuclei (%): 9%
  Population Tubulin-Different-Phenotype (%): 21%
  Total Cell Count: 73
[11]
  Population Apoptotic (%): 72%
  Population Fragmented Nuclei (%): 33%
  Population Healthy Nuclei (%): 47%
  Population Hoechst High Intensity Objects (%): 9%
  Population Membrane Permeable-Phenotype (%): 0%
  Population Mitochondria Different-Phenotype (%): 34%
  Population Mitotic Cells (%): 27%
  Population Normal (%): 90%
  Population Pyknosed Nuclei (%): 19%
  Population Tubulin-Different-Phenotype (%): 7%
  Total Cell Count: 213
[12]
  Population Apoptotic (%): 90%
  Population Fragmented Nuclei (%): 14%
  Population Healthy Nuclei (%): 70%
  Population Membrane Permeable-Phenotype (%): 20%
  Population Mitochondria Different-Phenotype (%): 54%
  Population Mitotic Cells (%): 9%
  Population Pyknosed Nuclei (%): 14%
  Population Tubulin-Different-Phenotype (%): 45%
  Total Cell Count: 83
